Experimental data as given in ChEMBL document CHEMBL3259774, “Antimycobacterial activity of chiral aminoalcohols with camphane scaffold” (Eur J Med Chem, 2014).
≈ marks a conversion by molar mass, not a printed value.

System: Mycobacterium tuberculosis
Assay: Antimycobacterial activity against rifampicin and isoniazid-resistant Mycobacterium tuberculosis 43 assessed as growth inhibition
Assay type: functional
Method in brief: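 MDR strain 43, resistant to rifampicin and isoniazid, was a clinical isolate from an HIV-negative Bulgarian adult with pulmonary TB. Tested by the Canetti proportion method on Löwenstein–Jensen medium, with compound in DMSO added before coagulation. Colonies were compared with drug-free control as percent inhibition. MIC is the lowest concentration giving complete inhibition (0% growth).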

SMILES	MIC [µM]
CC1(C)[C@@H]2CC[C@@]1([C@@H](O)CN1CCOCC1)C(=O)C2	> 18.7
CC1(C)[C@@H]2CC[C@@]1([C@H](O)CN1CCN(c3ccc(F)cc3)CC1)C(=O)C2	0.55 (≈ 0.198 µg/mL)
CC1(C)[C@@H]2CC[C@@]1([C@H](O)CN1CCN(c3ccc(Cl)cc3)CC1)C(=O)C2	0.27 (≈ 0.102 µg/mL)
CC1(C)[C@@H]2CC[C@@]1([C@@H](O)CN1CCN(c3ccc(F)cc3)CC1)C(=O)C2	0.55 (≈ 0.198 µg/mL)
CC1CCN(C[C@@H](O)[C@]23CC[C@H](CC2=O)C3(C)C)CC1	0.72 (≈ 0.201 µg/mL)
CC1(C)[C@@H]2CC[C@@]1([C@@H](O)CN1CCCCC1)C(=O)C2	18.9 (≈ 5.02 µg/mL)
